MrgX1 agonist: agonists of human MrgX1 receptor, primary screen, HEK293 cells, Fluo-4 calcium flux. hit rate 0.44% among 310,000. B-score at 10 µM. Mas-related G-protein coupled receptor member X1 (Homo sapiens), Q96LB2. Fluo-4 calcium fluorescence, agonist mode; stronger effect = higher value;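 active = calcium response B-score plate-corrected fluorescence ratio at least 3 library SD, with starting fluorescence B-score inside 5 SD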
Target sequence (Q96LB2 whole entry, looked up): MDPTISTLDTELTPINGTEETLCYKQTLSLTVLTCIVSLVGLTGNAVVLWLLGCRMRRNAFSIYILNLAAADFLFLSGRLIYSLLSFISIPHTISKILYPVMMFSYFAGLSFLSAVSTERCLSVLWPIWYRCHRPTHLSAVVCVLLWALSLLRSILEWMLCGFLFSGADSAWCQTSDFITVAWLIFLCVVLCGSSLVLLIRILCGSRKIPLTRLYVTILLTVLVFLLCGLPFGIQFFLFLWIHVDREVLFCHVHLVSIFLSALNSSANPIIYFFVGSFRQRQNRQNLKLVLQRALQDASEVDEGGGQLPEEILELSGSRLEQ
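Assay system: stable human MrgX1 HEK293 cell line. Quantity: 15,000 cells per well. Schedule: cells plated overnight, dye loaded 0.5 h 37 °C, 0.5 h room temperature. Detection: Fluo-4 NW calcium-flux fluorescence, kinetic read. Read-out basis: peak-minus-minimum fluorescence over baseline, converted to B scores. Control set: positive and negative control wells on each plate.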
MrgX1 allo act: positive allosteric modulators of MrgX1, primary screen, HEK293 cells, Fluo-4 calcium flux; B-score at 10 µM; AID 588675, 2011; Mas-related G-protein coupled receptor member X1 (Homo sapiens), Q96LB2; FDSS; stronger effect = higher value; hit rate 0.63% among 310,000;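 active = plate-corrected calcium response at least 3 library SD above typical, normal starting fluorescence, not activating the receptor alone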;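 also: compound read alongside a low EC10 to EC30 dose of BAM8-22 agonist; peak minus trough fluorescence over baseline measured at the second addition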
RGS4 inh: RGS4 inhibitors, primary screen, cell-based, HEK293 M3R inducible RGS4, calcium flux | Fluo-4 calcium flux; stronger effect = higher value; triggered by carbachol at its EC20 | Regulator of G-protein signaling 4 (Homo sapiens), P49798 | B-score at 10 µM | hit rate 0.45% among 310,000;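 active = B-score, a plate-corrected calcium signal, over three deviations above library mean, with baseline fluorescence within five deviations of library mean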;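 also: RGS4 expression induced by doxycycline in cells with stable M3 receptor; B-score is computed from the integrated fluorescence ratio over baseline after carbachol; higher B-score means a larger calcium signal and so more RGS4 inhibition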
Target sequence (P49798 whole entry, looked up): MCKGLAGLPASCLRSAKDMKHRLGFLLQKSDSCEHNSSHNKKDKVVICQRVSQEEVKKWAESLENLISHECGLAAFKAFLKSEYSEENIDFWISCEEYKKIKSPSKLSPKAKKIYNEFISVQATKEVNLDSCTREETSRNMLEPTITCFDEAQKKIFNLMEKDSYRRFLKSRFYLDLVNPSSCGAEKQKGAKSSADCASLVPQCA
MrgX1 antagonist: antagonists of human MrgX1 receptor, primary screen, HEK293 cells, Fluo-4 calcium flux; B-score at 10 µM; Mas-related G-protein coupled receptor member X1 (Homo sapiens), Q96LB2; AID 588676, 2011; BAM8-22 antagonism; stronger effect = lower value; hit rate 1.3% among 310,000;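 active = calcium-response B-score plate-corrected more than 3 library SD below zero, starting fluorescence within 5 deviations, no agonist response on first addition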;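 also: peak minus trough fluorescence over baseline after final BAM8-22 challenge near maximal dose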
RGS4 pot: RGS4 potentiators or activators, primary screen, cell-based, HEK293 M3R inducible RGS4, calcium flux. AID 463111, 2010. B-score at 10 µM. carbachol calcium flux Fluo4; stronger effect = lower value. hit rate 0.92% among 310,000;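 active = B-score of the integrated calcium signal more than 4 SD below the library mean, with starting fluorescence not abnormally high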;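 also: negative B-score means reduced calcium response which marks RGS4 activation or potentiation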
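System: HEK293 FlpIn-TREx cells, stable M3R, doxycycline-inducible RGS4. Timing: overnight RGS4 induction, 30 min dye load 37 °C, 20 min compound RT. Also added: carbachol, ECmax concentration. Measured by: Fluo4 fluorescence kinetic imaging of calcium. Evaluation: integrated calcium ratio converted to B score.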
MrgX1 ag reconf: MrgX1 receptor agonists, duplicate retest, confirmation, HEK293 cells, Fluo-4 calcium flux; shares compounds with MrgX1 agonist; Fluo-4 calcium fluorescence, FDSS; activation, % at 10 µM; hit rate 78% among 600;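 active = calcium signal rise, corrected for plate position, at least 3 library SD high, with starting brightness within 5 such deviations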
HEK293 Ca flux: nonspecific calcium signal in parental HEK293, confirmation, counter-screen for MrgX1 antagonist project, parental HEK293 cells, Fluo-4 calcium flux; shares compounds with MrgX1 antagonist; Fluo-4 calcium fluorescence, FDSS; fluorescence ratio F(max-min)/F0 at 10 µM; hit rate 2% among 4,000; AID 624111, 2012;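 active = duplicate-averaged calcium fluorescence ratio at least three times the standard deviation of buffer wells, a nonspecific response in parental cells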
HEK293 Ca counter: calcium response in parental HEK293 cells, primary screen, counter-screen for MrgX1 allosteric activator project, cell-based, Fluo-4 calcium flux, duplicate; shares compounds with MrgX1 antagonist; Fluo-4 fluorescence ratio; stronger effect = higher value; fluorescence ratio F(max-min)/F0 at 10 µM; hit rate 0.4% among 4,000;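 active = calcium fluorescence ratio, averaged over duplicates, at least 3 SD of the buffer-well ratio, meaning a nonspecific response in receptor-free cells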;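 also: untransfected parental HEK293 lacking MrgX1 used as counterscreen for MrgX1 allosteric activators; fluorescence change taken during the second addition on a kinetic imager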
HEK293 Ca cntr2: calcium response in parental HEK293 cells, primary screen, counter-screen for MrgX1 agonist project, cell-based, Fluo-4 calcium flux, duplicate, agonist mode; shares compounds with MrgX1 antagonist; Fluo-4 calcium fluorescence (FDSS); stronger effect = higher value; fluorescence ratio F(max-min)/F0 at 10 µM; hit rate 8.7% among 4,000;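 active = calcium fluorescence ratio at least three times the spread of buffer wells, meaning a non-specific response in parental cells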
Each line names hits and unclear results; the compound was inactive in the other large screens (follow-up assays come after a bar, where shown). Compounds with a hit are over-represented: about 3.5% of the library has one in this group of screens.

Cc1ccccc1OCC(=O)NNC(=S)NC(=O)c1ccco1	MrgX1 agonist 71 | MrgX1 ag reconf 327% | HEK293 Ca flux inactive | HEK293 Ca counter inactive | HEK293 Ca cntr2 62
COc1ccc(NC(=O)N2CCCc3ccccc32)cc1	none
COc1ccc(C(=O)CCC(=O)Nc2cc(Cl)c(O)c(Cl)c2)cc1	none
CCOc1ccc(NS(=O)(=O)c2cc(C(=O)N3CC(C)OC(C)C3)ccc2C)cc1 (stereo unspecified)	none
Cc1ccc(C(=O)NC(=S)NNC(=O)c2ccccc2)cc1	MrgX1 agonist 78 | MrgX1 ag reconf 492% | HEK293 Ca flux inactive | HEK293 Ca counter inactive | HEK293 Ca cntr2 100
Cc1ccc(C(=O)NNC(=S)NC(=O)c2ccco2)cc1	MrgX1 agonist 135 | MrgX1 ag reconf 681% | HEK293 Ca flux inactive | HEK293 Ca counter inactive | HEK293 Ca cntr2 123
CCN1C(=O)C(CC(=O)Nc2ccc(Br)cc2)N(CCCc2ccccc2)C1=S (stereo unspecified)	none
CC(=O)Nc1cccc(OC(=O)c2ccoc2C)c1	MrgX1 agonist 33 | MrgX1 ag reconf 128% | HEK293 Ca flux inactive | HEK293 Ca counter inactive | HEK293 Ca cntr2 46
Cc1ccc(N2C=Nc3ccc(C)c4nc(C)cc2c34)cc1	MrgX1 agonist 28 | MrgX1 ag reconf 98% | HEK293 Ca flux inactive | HEK293 Ca counter inactive | HEK293 Ca cntr2 inactive
Cc1cc(C)c2c(n1)SCC(=O)N2CC(=O)Nc1ccc(Br)c(C)c1	none
COc1ccc(CCNC(=S)NCCc2ccc(OC)c(OC)c2)cc1OC	none
O=C(Nc1ccnn1C1CCN(Cc2cc3ccccc3[nH]2)CC1)C1CCOC1 (stereo unspecified)	MrgX1 agonist 29 | MrgX1 ag reconf 339% | HEK293 Ca flux inactive | HEK293 Ca counter inactive | HEK293 Ca cntr2 73
COc1cc(/C=C2/C(=N)N3C(SC)=NSC3=NC2=O)ccc1OC(=O)c1ccco1	MrgX1 agonist 70.9 | MrgX1 ag reconf 227.4% | HEK293 Ca flux inactive | HEK293 Ca counter inactive | HEK293 Ca cntr2 48.4
COC(=O)c1ccc(OC)c(CN2CCCN(Cc3ccc(F)cc3)S2(=O)=O)c1	none
Cc1ccccc1C(=O)NCC(C)NC(=O)c1ccccc1C (stereo unspecified)	none
Oc1cccc(Nc2nc(NCC3CCCO3)c3ccccc3n2)c1 (stereo unspecified)	none
CCCOc1ccc(/C=C2/C(=O)ON=C2C)cc1Cl	none
Cc1ccc(O)c(C2=NNC(c3ccc(Cl)cc3)C2)c1 (stereo unspecified)	none
O=c1[nH]c(=O)n(Cc2ccco2)c2c1C(C(F)(F)F)(C(F)(F)F)N=C(Cc1ccccc1)N2	none
Cc1ccc(C(=O)NC(=S)NNC(=O)c2ccccc2[N+](=O)[O-])cc1	MrgX1 agonist 77 | MrgX1 ag reconf 413% | HEK293 Ca flux inactive | HEK293 Ca counter inactive | HEK293 Ca cntr2 78
Cc1cccc(NC(=S)N(CCN(C)C)Cc2cccs2)c1	none
Cc1ccc(S(=O)(=O)Nc2ccc3c(c2)nc2n3CCN(Cc3ccccc3)C2)cc1	MrgX1 agonist 34 | MrgX1 ag reconf inactive | HEK293 Ca flux inactive | HEK293 Ca counter inactive | HEK293 Ca cntr2 inactive
CC(C)(C)Nc1nc(-c2ccc3c(c2)CCN3C(=O)C2CC2)cs1	none
COc1ccc(C(=O)NNC(=S)NC(=O)c2ccc(OC)cc2)cc1	MrgX1 agonist 81 | MrgX1 ag reconf 411% | HEK293 Ca flux inactive | HEK293 Ca counter inactive | HEK293 Ca cntr2 97
Cc1ccc(C(=O)NNC(=S)NC(=O)c2ccc(Cl)cc2Cl)cc1	MrgX1 agonist 131 | MrgX1 ag reconf 585% | HEK293 Ca flux inactive | HEK293 Ca counter inactive | HEK293 Ca cntr2 116
CC(=O)Nc1ccc(S(=O)(=O)/N=C2\SCCN2S(=O)(=O)c2ccc(NC(C)=O)cc2)cc1	MrgX1 agonist 41 | MrgX1 ag reconf 270% | HEK293 Ca flux inactive | HEK293 Ca counter inactive | HEK293 Ca cntr2 inactive
Cc1ccc(SCCNC(=O)c2ccc([N+](=O)[O-])c(C)c2)cc1	none
Cc1occc1-c1nnc(SCC(=O)N2CCc3ccccc32)o1	MrgX1 agonist 37.3 | MrgX1 ag reconf 207.1% | HEK293 Ca flux inactive | HEK293 Ca counter inactive | HEK293 Ca cntr2 inactive
Cc1ccc(N/C(N)=N/c2nc(C)cc(N3CCCCC3)n2)c(C)c1	MrgX1 agonist 34 | MrgX1 ag reconf 137% | HEK293 Ca flux inactive | HEK293 Ca counter inactive | HEK293 Ca cntr2 inactive
CC1CCN(C(=O)C(C)c2ccc([N+](=O)[O-])cc2)CC1 (stereo unspecified)	none
CN(C)S(=O)(=O)c1cccc(NC(=O)c2ccc(S(=O)(=O)N3CCCCC3)cc2)c1	none
O=S(=O)(c1ccccc1)c1nnn2c1nc(NC1CCN(Cc3ccccc3)CC1)c1ccccc12	MrgX1 agonist 60 | MrgX1 ag reconf 274% | HEK293 Ca flux inactive | HEK293 Ca counter inactive | HEK293 Ca cntr2 inactive
COc1ccc2c(c1OC)C(=O)N(c1cccc(NC(C)=O)c1)C2	MrgX1 agonist 27 | MrgX1 ag reconf 119% | HEK293 Ca flux inactive | HEK293 Ca counter inactive | HEK293 Ca cntr2 inactive
Cc1cc2c(c(=O)o1)C(CCC1CCCCC1)C(C#N)=C(N)O2 (stereo unspecified)	MrgX1 agonist 28.4 | MrgX1 ag reconf inactive | HEK293 Ca flux inactive | HEK293 Ca counter inactive | HEK293 Ca cntr2 inactive
Cc1ccc(S(=O)(=O)C(C#N)c2nc3ccccc3nc2N2CCCC2)cc1 (stereo unspecified)	MrgX1 agonist 30 | MrgX1 ag reconf inactive | HEK293 Ca flux inactive | HEK293 Ca counter inactive | HEK293 Ca cntr2 52
O=C(CSc1ccc(F)cc1)NCC1(N2CCOCC2)CCCCC1	none
[S-]c1nnc(-c2ccc(Br)cc2)n1-c1ccccc1.[Zn+2]	none
O=C(NNC(=S)Nc1ccc(F)c(Cl)c1)c1ccccc1Br	none
CCCCC(=O)NC(=S)NNC(=O)c1ccc(OC)cc1	MrgX1 agonist 98 | MrgX1 ag reconf 578% | HEK293 Ca flux inactive | HEK293 Ca counter inactive | HEK293 Ca cntr2 97

From PubChem
